Laboratory results: ChEMBL document CHEMBL4190389, “Synthesis and activity of di- or trisubstituted N-(phenoxyalkyl)- or N-{2-[2-(phenoxy)ethoxy]ethyl}piperazine derivatives on the central nervous system” (Bioorg Med Chem Lett, 2018)
Active and inactive are the calls of the source. No cut-off for these calls is given here.

Key:
[1] = target: T1, 5-hydroxytryptamine receptor 1A (Homo sapiens) (UniProt P08908); assay: Agonist activity at human 5-HT1A receptor expressed in CHO-K1 cells co-expressing Galpha16 assessed as increase in calcium mobilization measured for 30 secs by aequorin-derived luminescence assay relative to serotonin; assay type: functional, cell-based
T1 sequence (whole entry): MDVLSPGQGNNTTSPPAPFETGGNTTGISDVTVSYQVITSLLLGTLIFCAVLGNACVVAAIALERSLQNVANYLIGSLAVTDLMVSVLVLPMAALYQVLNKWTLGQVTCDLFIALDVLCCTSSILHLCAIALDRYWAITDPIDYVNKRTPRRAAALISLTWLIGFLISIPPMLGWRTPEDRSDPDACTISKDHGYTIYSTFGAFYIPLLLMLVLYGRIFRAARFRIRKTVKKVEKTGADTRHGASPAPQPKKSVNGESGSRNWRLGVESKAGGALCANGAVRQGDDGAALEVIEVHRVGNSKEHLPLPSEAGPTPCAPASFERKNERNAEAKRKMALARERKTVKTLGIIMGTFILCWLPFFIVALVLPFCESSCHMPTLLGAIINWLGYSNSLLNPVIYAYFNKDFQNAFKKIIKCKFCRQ

[2] = target: T1, 5-hydroxytryptamine receptor 1A (Homo sapiens); assay: Antagonist activity at human 5-HT1A receptor expressed in CHO-K1 cells co-expressing Galpha16 assessed as decrease in serotonin-induced calcium mobilization preincubated for 25 mins followed by serotonin challenge measured for 30 secs by aequorin-derived luminescence assay relative to control; assay type: functional, cell-based
[3] = target: T2, 5-hydroxytryptamine receptor 1A (Homo sapiens, UniProt P08908); assay: (§1) Antagonist activity at human 5-HT1A receptor expressed in CHO-K1 cells co-expressing Galpha16 assessed as decrease in serotonin calcium mobilization preincubated for 25 mins followed by serotonin challenge measured for 30 secs by aequorin-derived luminescence assay; assay type: functional, cell-based
T2 sequence (P08908 whole entry): T1 sequence (whole entry)

[4] = target: T1, 5-hydroxytryptamine receptor 1A (Homo sapiens); assay: as §1; assay type: functional, cell-based
D(2) dopamine receptor [5] = target: T3, D(2) dopamine receptor (Homo sapiens, UniProt P14416); assay: Agonist activity at human D2 receptor expressed in CHO-K1 cells co-expressing Galphaqi5 assessed as increase apomorphine-induced calcium mobilization measured for 30 secs by aequorin-derived luminescence assay relative to apomorphine; assay type: functional, cell-based
T3 sequence (P14416 whole entry): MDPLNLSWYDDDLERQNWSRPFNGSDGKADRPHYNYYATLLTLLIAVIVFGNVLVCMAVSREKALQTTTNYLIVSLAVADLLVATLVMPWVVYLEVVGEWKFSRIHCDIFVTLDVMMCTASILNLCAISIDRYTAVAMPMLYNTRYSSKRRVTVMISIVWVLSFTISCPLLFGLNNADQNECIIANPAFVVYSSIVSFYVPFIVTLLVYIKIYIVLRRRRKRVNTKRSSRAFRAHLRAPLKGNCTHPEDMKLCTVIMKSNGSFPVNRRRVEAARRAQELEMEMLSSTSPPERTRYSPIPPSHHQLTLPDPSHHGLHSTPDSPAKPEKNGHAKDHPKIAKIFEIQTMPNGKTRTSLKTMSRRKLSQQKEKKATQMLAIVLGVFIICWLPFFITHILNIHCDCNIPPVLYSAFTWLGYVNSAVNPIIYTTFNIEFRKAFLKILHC

Mus musculus [6] = assay: Toxicity in Albino Swiss CD-1 mouse assessed as effect on locomotory activity at 5 to 10 mg/kg, ip administered for 30 mins prior to test measured for 1 min; assay type: organism-based; conditions: in vivo
How it was run: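 Mice dosed i.p. 30 min before test; vehicle groups received 0.9% NaCl. Spontaneous locomotion scored as number of crossings during a 1-min session. Each dose compared with its own vehicle group by Student t-test; mean ± SEM, n = 8–10 mice per group.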

Mus musculus [7] = assay: Anxiolytic-like activity in Albino Swiss CD-1 mouse assessed as increase in number of punished crossings at 10 mg/kg, ip administered for 30 mins prior to test measured for 1 min by four-plate test; assay type: functional, organism-based
How it was run: (§2)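 Four-plate test in mice, i.p., 30 min before test; vehicle 0.9% NaCl; doses 1.25–10 mg/kg; number of punished crossings counted; mean ± SEM, n = 8–10 mice per group; ANOVA F statistics.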

Mus musculus [8] = assay: Antidepressant-like activity in Albino Swiss CD-1 mouse assessed as immobility time at 20 mg/kg, ip administered 30 mins prior to test measured for last 4 mins of 6 mins observation by forced swim test (reference value: 153.9 to 201.9 secs); assay type: functional
Mus musculus [9] = assay: Antidepressant-like activity in Albino Swiss CD-1 mouse assessed as immobility time at 5 mg/kg, ip administered 30 mins prior to test measured for last 4 mins of 6 mins observation by forced swim test (reference value: 153.9 to 201.9 secs); assay type: functional
[10] = target: 5-hydroxytryptamine receptor 2A (Homo sapiens, UniProt P28223); assay: biochemical; assay type: cell-based, HEK293;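 note: radioligand displacement of [3H]ketanserin binding at human 5-HT2A receptor in membranes from HEK293 cells, 60 min incubation, read by liquid scintillation counting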
Sequence of 5-hydroxytryptamine receptor 2A (P28223 whole entry): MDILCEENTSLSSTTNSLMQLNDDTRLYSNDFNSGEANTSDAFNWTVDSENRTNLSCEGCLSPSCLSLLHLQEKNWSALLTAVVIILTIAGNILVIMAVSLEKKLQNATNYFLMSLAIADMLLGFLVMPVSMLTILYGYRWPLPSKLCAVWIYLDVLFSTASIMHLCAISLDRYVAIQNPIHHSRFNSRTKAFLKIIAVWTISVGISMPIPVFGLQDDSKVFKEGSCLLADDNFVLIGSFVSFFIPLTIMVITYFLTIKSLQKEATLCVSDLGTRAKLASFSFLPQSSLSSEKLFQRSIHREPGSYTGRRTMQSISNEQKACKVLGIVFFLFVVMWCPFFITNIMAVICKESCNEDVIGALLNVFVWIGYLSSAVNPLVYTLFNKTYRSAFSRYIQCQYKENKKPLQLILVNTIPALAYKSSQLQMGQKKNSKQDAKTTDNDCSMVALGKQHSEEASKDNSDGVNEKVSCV

D(2) dopamine receptor [11] = target: T3, D(2) dopamine receptor; assay: Displacement of [3H]methylspiperonee from recombinant human D2 receptor expressed in HEK293 cell membranes at 10^-5 M after 60 mins by liquid scintillation counting method
[12] = target: T1, 5-hydroxytryptamine receptor 1A (Homo sapiens); assay: Displacement of [3H]8-OH-DPAT from recombinant human 5-HT1A receptor expressed in HEK293 cell membranes at 10^-5 M after 60 mins by liquid scintillation counting method
Mus musculus [13] = assay: Antidepressant-like activity in Albino Swiss CD-1 mouse assessed as immobility time at 10 mg/kg, ip administered 30 mins prior to test measured for last 4 mins of 6 mins observation by forced swim test (reference value: 153.9 to 201.9 secs); assay type: functional
[14] = target: T4, Alpha-1A adrenergic receptor (Homo sapiens) (UniProt P35348); assay: Displacement of [3H]prazosin from recombinant human alpha1 adrenoceptor expressed in CHO cell membranes at 10^-5 M after 30 mins by liquid scintillation counting method
T4 sequence (whole entry): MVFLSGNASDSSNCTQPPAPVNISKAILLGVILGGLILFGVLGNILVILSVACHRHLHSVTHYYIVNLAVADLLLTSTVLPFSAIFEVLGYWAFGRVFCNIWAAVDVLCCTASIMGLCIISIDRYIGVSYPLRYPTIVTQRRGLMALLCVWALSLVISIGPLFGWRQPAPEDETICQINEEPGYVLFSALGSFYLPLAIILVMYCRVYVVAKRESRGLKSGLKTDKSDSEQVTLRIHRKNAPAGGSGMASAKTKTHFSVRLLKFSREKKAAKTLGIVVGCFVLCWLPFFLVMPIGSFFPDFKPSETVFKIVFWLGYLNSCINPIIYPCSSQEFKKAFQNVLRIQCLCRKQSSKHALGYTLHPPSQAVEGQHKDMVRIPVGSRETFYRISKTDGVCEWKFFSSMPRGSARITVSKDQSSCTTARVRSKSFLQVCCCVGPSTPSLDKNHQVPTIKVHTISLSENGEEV

[15] = target: T5, 5-hydroxytryptamine receptor 7 (Homo sapiens, UniProt P34969); assay: biochemical; assay type: cell-based, CHO
T5 sequence (P34969 whole entry): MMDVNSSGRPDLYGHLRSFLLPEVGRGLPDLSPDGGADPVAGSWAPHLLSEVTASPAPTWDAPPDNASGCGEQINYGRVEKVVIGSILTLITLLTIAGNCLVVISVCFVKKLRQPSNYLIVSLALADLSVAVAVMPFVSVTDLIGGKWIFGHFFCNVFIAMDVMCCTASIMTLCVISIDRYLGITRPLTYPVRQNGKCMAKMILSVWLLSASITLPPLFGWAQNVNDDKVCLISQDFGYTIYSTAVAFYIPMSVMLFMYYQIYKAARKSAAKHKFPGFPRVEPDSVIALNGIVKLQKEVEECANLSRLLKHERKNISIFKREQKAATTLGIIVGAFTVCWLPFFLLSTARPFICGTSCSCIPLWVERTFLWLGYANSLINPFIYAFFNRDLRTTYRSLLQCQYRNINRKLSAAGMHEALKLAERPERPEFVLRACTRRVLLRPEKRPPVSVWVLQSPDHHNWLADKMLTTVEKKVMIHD

[16] = target: 5-hydroxytryptamine receptor 6 (Homo sapiens, UniProt P50406); assay: Displacement of [3H]LSD from recombinant human 5-HT6 receptor expressed in CHO cells cell membranes after 60 mins by liquid scintillation counting method
Sequence of 5-hydroxytryptamine receptor 6 (P50406 whole entry): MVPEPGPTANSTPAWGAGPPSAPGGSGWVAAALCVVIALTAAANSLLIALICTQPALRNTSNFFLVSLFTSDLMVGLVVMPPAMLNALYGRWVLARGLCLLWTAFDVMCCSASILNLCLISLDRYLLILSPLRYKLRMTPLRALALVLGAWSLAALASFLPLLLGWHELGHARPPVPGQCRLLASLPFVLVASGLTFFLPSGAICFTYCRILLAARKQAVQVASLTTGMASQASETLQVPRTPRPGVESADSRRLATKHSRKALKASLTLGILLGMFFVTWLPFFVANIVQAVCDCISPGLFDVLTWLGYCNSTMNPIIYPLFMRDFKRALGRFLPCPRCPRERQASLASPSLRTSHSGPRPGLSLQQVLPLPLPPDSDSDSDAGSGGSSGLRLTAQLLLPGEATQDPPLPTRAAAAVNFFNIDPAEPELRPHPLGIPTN

Mus musculus [17] = assay: Antiallodynic activity in STZ-induced Albino Swiss CD-1 mouse allodynia model assessed as increase in paw withdrawal latency time at 30 mg/kg, ip measured after 60 mins by Von Frey test; assay type: functional, organism-based
Mus musculus [18] = assay: Antiallodynic activity in oxaliplatin-induced Albino Swiss CD-1 mouse allodynia model assessed as effect on shaking at 30 mg/kg, ip measured after 60 mins by cold plate test; assay type: functional, organism-based
Mus musculus [19] = assay: Anxiolytic-like activity in Albino Swiss CD-1 mouse assessed as increase in number of punished crossings at 5 to 10 mg/kg, ip administered for 30 mins prior to test measured for 1 min by four-plate test; assay type: functional, organism-based; how it was run: as §2
Mus musculus [20] = assay: Anticonvulsant activity in ip dosed Albino Swiss CD-1 mouse assessed as dose required to protect against 50 Hz current-induced seizure; assay type: functional; conditions: Swiss CD-1, ip
Mus musculus [21] = assay: Antinociceptive activity in STZ-induced Albino Swiss CD-1 mouse model of thermal-induced nociception assessed as increase in latency to respond with hind paw lick or jumping at 30 mg/kg, ip measured after 60 mins by hot plate test; assay type: functional, organism-based
Mus musculus [22] = assay: Antiallodynic activity in oxaliplatin-induced Albino Swiss CD-1 mouse allodynia model assessed as effect on hind paw licking at 30 mg/kg, ip measured after 60 mins by cold plate test; assay type: functional, organism-based
Mus musculus [23] = assay: Antiallodynic activity in oxaliplatin-induced Albino Swiss CD-1 mouse allodynia model assessed as effect on decrease in abnormal movement at 30 mg/kg, ip measured after 60 mins by cold plate test; assay type: functional, organism-based
Mus musculus [24] = assay: Toxicity in Albino Swiss CD-1 mouse assessed as death at 30 to 100 mg/kg, ip; assay type: organism-based; conditions: in vivo
How it was run: (§3)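 Deaths counted in mice during maximal electroshock (MES) seizure testing after i.p. dosing, 6 mice per dose (3 or 1 at some top doses); recorded as number dead/number tested alongside protection and rotarod motor impairment (10 rpm); untreated control group included.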

[25] = Neurotoxicity in ip dosed Albino Swiss CD-1 mouse assessed as minimum dose required to induce motor impairment treated 30 mins prior to test by rotarod test; assay type: toxicity, organism-based; conditions: in vivo
[26] = Protection index, ratio of TD50 for motor impairment in ip dosed Swiss albino CD-1 mouse to ED50 for protection against 50 Hz current-induced seizures in ip dosed Swiss albino CD-1 mouse; assay type: toxicity, organism-based, Swiss CD-1; conditions: in vivo, read-out: Ratio TD50/ED50
Mus musculus [27] = assay: Antiallodynic activity in oxaliplatin-induced Albino Swiss CD-1 mouse allodynia model assessed as effect on jumping at 30 mg/kg, ip measured after 60 mins by cold plate test; assay type: functional, organism-based
Mus musculus [28] = assay: Anticonvulsant activity in Albino Swiss CD-1 mouse assessed as protection against 50 Hz current-induced seizure at 100 mg/kg, ip; assay type: functional, organism-based
[29] = target: T5, 5-hydroxytryptamine receptor 7; assay: Displacement of [3H]LSD from recombinant human 5-HT7 receptor expressed in CHO cell membranes at 10^-5 M after 60 mins by liquid scintillation counting method
[30] = target: T5, 5-hydroxytryptamine receptor 7; assay: Antagonist activity at human 5-HT7 receptor expressed in CHO-K1 cells assessed as decrease in serotonin-induced cAMP level after 1 hr by TR-FRET assay relative to control; assay type: functional, cell-based
[31] = target: T5, 5-hydroxytryptamine receptor 7; assay: Agonist activity at human 5-HT7 receptor expressed in CHO-K1 cells assessed as increase in serotonin-induced cAMP level after 1 hr by TR-FRET assay relative to serotonin; assay type: functional, cell-based
[32] = target: T6, Alpha-1A adrenergic receptor (Homo sapiens, UniProt P35348); assay: Displacement of [3H]prazosin from recombinant human alpha1 adrenoceptor expressed in CHO cell membranes after 30 mins by liquid scintillation counting method
T6 sequence (P35348 whole entry): T4 sequence (whole entry)

D(2) dopamine receptor [33] = target: T3, D(2) dopamine receptor; assay: Displacement of [3H]methylspiperonee from recombinant human D2 receptor expressed in HEK293 cells cell membranes after 60 mins by liquid scintillation counting method
D(2) dopamine receptor [34] = target: T3, D(2) dopamine receptor; assay: Antagonist activity at human D2 receptor expressed in CHO-K1 cells co-expressing Galphaqi5 assessed as decrease in apomorphine-induced calcium mobilization preincubated for 30 mins followed by apomorphine challenge measured for 30 secs by aequorin-derived luminescence assay; assay type: functional, cell-based
[35] = target: T2, 5-hydroxytryptamine receptor 1A; assay: Displacement of [3H]8-OH-DPAT from recombinant human 5-HT1A receptor expressed in HEK293 cell membranes after 60 mins by liquid scintillation counting method
[36] = target: T5, 5-hydroxytryptamine receptor 7; assay: Antagonist activity at human 5-HT7 receptor expressed in CHO-K1 cells assessed as decrease in serotonin-induced cAMP level after 1 hr by TR-FRET assay; assay type: functional, cell-based
Mus musculus [37] = assay: Toxicity in Albino Swiss CD-1 mouse assessed as death at 30 mg/kg, ip; assay type: organism-based; conditions: in vivo; how it was run: as §3

COc1ccccc1N1CCN(C[C@@H](C(=O)NC(C)(C)C)c2ccccc2)CC1
Emax [1]: 1%
Emax [2]: 0%
IC50 [3]: 16.9 nM
Kb [4]: 6.6 nM

CN(C)CCCN1c2ccccc2Sc2ccc(Cl)cc21
Emax (D(2) dopamine receptor [5]): 5%

Cc1cc(C)c(OCCOCCN2CCN(Cc3ccccc3)CC2)c(C)c1.Cl.Cl
Activity (Mus musculus [6]): Non-Toxic
Activity (Mus musculus [7]): Active
Time (Mus musculus [8]): 157.5 s
Time (Mus musculus [9]): 176.5 s
Ki [10]: 498 nM
inhibition (D(2) dopamine receptor [11]): inactive
inhibition [12]: inactive
Time (Mus musculus [13]): 182.4 s
inhibition [14]: inactive
Ki [15]: 3.16 µM
Ki [16]: > 5 µM

Cc1cc(C)c(C)c(OCCOCCN2CCN(CCO)CC2)c1.Cl.Cl
Activity (Mus musculus [17]): Active
Activity (Mus musculus [6]): Non-Toxic
Time (Mus musculus [8]): 176.4 s
Activity (Mus musculus [18]): inactive
Time (Mus musculus [9]): 171.8 s
Activity (Mus musculus [19]): inactive
Ki [10]: > 5000 nM
ED50 (Mus musculus [20]): 24.4 mg/kg
inhibition (D(2) dopamine receptor [11]): inactive
Activity (Mus musculus [21]): inactive
Activity (Mus musculus [22]): inactive
inhibition [12]: inactive
Time (Mus musculus [13]): 184.9 s
inhibition [14]: inactive
Ki [15]: 3.14 µM
Activity (Mus musculus [23]): inactive
Activity (Mus musculus [24]): Non-Toxic
TD50 at 0.5 h [25]: 74.9 mg/kg
selectivity ratio [26]: 3.07
Activity (Mus musculus [27]): inactive
Ki [16]: > 5 µM
Activity (Mus musculus [28]): Active

Cc1cc(C)c(OCCOCCN2CCN(CCO)CC2)c(C)c1.Cl.Cl
Activity (Mus musculus [6]): Non-Toxic
Activity (Mus musculus [7]): Active
Time (Mus musculus [8]): 197.3 s
Time (Mus musculus [9]): 182.6 s
Ki [10]: > 5000 nM
inhibition (D(2) dopamine receptor [11]): inactive
inhibition [12]: inactive
Time (Mus musculus [13]): 198.1 s
inhibition [29]: inactive
inhibition [14]: inactive
Ki [16]: > 5 µM

CC1CCN(CC[C@H]2CCCN2S(=O)(=O)c2cccc(O)c2)CC1
Emax [30]: -1%
Emax [31]: -1%

COc1ccccc1N1CCN(CCCOc2ccc(C)cc2C)CC1.Cl
Activity (Mus musculus [6]): Non-Toxic
Emax [1]: 5%
Time (Mus musculus [8]): 197.3 s
Time (Mus musculus [9]): 182.6 s
Activity (Mus musculus [19]): inactive
Ki [32]: 11 nM
Ki [10]: 527 nM
Emax [2]: 2%
IC50 [3]: 7.19 nM
Kb [4]: 1.8 nM
Time (Mus musculus [13]): 198.1 s
Emax (D(2) dopamine receptor [5]): 2%
Ki (D(2) dopamine receptor [33]): 97 nM
Ki [15]: 0.015 µM
IC50 (D(2) dopamine receptor [34]): 17.7 nM
Kb (D(2) dopamine receptor [34]): 5.29 nM
Ki [35]: 2 nM
IC50 [36]: 1050 nM
Kb [36]: 448 nM
Emax [30]: 5%
Activity (Mus musculus [37]): Non-Toxic
Ki [16]: > 5 µM
Emax [31]: 0%
